Xi reactivation: X-chromosome reactivation activator | XiGFP mouse fibroblasts, % GFP-positive cells imaging, 3 d; cells co-treated with 5-aza-dC sensitizer; scaled so ellipticine positive control = 100% | activation, % at 7.58 µM | actives 0.055% (n = 360,000) | AID 743238;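 active = mean normalized replicate activation at least 10% and every replicate at or above 10%; inconclusive = only one of the two criteria met; inactive = mean below 10% and not all replicates reach 10%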;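 note: 0% = median of on-plate neutral control wells and 100% = ellipticine 6 µM median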
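Schedule: 3 d treatment, 15 min room-temperature fixation; system: 68-5-11 XiGFP fibroblast line; buffer or medium: DMEM plus 5-aza-dC sensitizer; control set: ellipticine 6 µM positive control; compound: one concentration, pinned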
Cneo AK release: causes C. neoformans cell lysis; lysis activity, % at 15 µM; AID 651654; adenylate kinase release luminescence, 4 h; normalised: neutral wells 0, clomiphene wells 100; actives 0.2% (n = 360,000);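 active = mean lysis activity across replicates of at least 80%, whatever share of replicates individually reach that level; inactive = mean lysis activity below 80%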
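Signal: Adenylate kinase release luminescence | Assay system: Log-phase Cryptococcus neoformans yeast cells | Input: Cells at 5 × 10^6 per mL | Buffer or medium: Fresh YPD growth medium | Compound: Single dose | Schedule: Static 4 h at 37 °C with compound, 1 h detection | Controls: Clomiphene | Read-out: Luminescence rise reflecting yeast cell lysis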
DENV2 CPE rescue: DENV2-induced cell death inhibition. DENV2-infected cells, cytopathic effect rescue, plate reader. CPE inhibition, % at 9.99 µM. actives 1.7% (n = 350,000). AID 651640; in the data active = CPE inhibition above about 20%, passing the limit was not always enough; inconclusive = no clear call, values can overlap the other calls; tested in BHK-21 cells;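 note: 0% = median of neutral control wells and 100% = median of positive control wells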
Statin myotox sup: protects C2C12 myotubes from simvastatin toxicity; ATP luminescence, 48 h; scaled: DMSO 0, geranylgeraniol control 100; rescue of ATP level, % at 7.49 µM; actives 0.78% (n = 330,000); AID 602340;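 active = mean ATP rescue above about 67%, or every replicate alone reaching that limit, limit read from the data, passing the limit was not always enough; inconclusive = no clear call, values can overlap the other calls; inactive = mean under the limit and some replicate under it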;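 note: myotubes were challenged with 10 µM simvastatin during compound exposure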
Starred values were filed as active, the others as inactive; ! = not confirmed by another sample. The list is not random: actives were taken first. Their share in the collection is about 2.1%.

Results for C[C@H](CO)N1C[C@H](C)[C@@H](CN(C)CC2CC2)Oc2ccc(NS(=O)(=O)c3cccs3)cc2CC1=O ?
Xi reactivation: 0.3; Cneo AK release: 6.6; DENV2 CPE rescue: -3.9; Statin myotox sup: -13.7

Results for CO[C@H](CN(C)S(=O)(=O)c1cccc(Cl)c1)[C@@H](C)CN(C(=O)Nc1ccccc1F)[C@H](C)CO ?
Xi reactivation: 0.0; Cneo AK release: 16.4; DENV2 CPE rescue: -2.0; Statin myotox sup: 6.7

Results for CN(C)CC#Cc1ccc([C@H]2[C@@H](CO)N(C(=O)C3CC3)[C@H]2C#N)cc1 ?
Xi reactivation: -0.1; Cneo AK release: -0.2; DENV2 CPE rescue: 32.5*; Statin myotox sup: 5.2

Results for CCO[C@@H]1OC(C(=O)N2CCCCCCC2)=C[C@H](c2cn(C(C)=O)c3ccccc23)[C@H]1CCCO ?
Cneo AK release: 0.6; Statin myotox sup: 1.3

How did COc1ccc(CN2C(=O)CCC2(C)C(=O)NCc2cccnc2)c(OC)c1 (stereo unspecified) do in these assays?
Cneo AK release: 0.9; Statin myotox sup: 92.2*

Results for Cc1noc(C)c1NC(=O)N(C)C[C@H]1Oc2ccc(NC(=O)Nc3cccc4ccccc34)cc2CC(=O)N([C@@H](C)CO)C[C@@H]1C ?
Xi reactivation: -1.0; Cneo AK release: 56.4; DENV2 CPE rescue: 10.5; Statin myotox sup: -17.2

How did C[C@@H]1CN([C@H](C)CO)C(=O)c2cc(NC(=O)NC3CCCCC3)ccc2O[C@@H]1CN(C)C(=O)Nc1ccc(F)cc1 do in these assays?
Xi reactivation: 0.1; Cneo AK release: 11.2; DENV2 CPE rescue: 40.1*; Statin myotox sup: -7.5

Results for CCCc1cn(CC[C@H]2CC[C@@H](NC(=O)Nc3ccccc3F)[C@@H](CO)O2)nn1 ?
Xi reactivation: 0.2; Cneo AK release: 17.7; DENV2 CPE rescue: -4.6; Statin myotox sup: -0.3

How did O=C(CN1CCOCC1)NCC[C@H]1CC[C@H](NC(=O)Nc2ccccc2)[C@H](CO)O1 do in these assays?
Xi reactivation: -0.2; Cneo AK release: 52.0; Statin myotox sup: -0.8

How did COc1cc(C(CCN2CCCC(C)C2)c2c(OC)cc(OC)c3c2OC(=O)CC3c2ccc(N(C)C)cc2)cc(OC)c1OC (stereo unspecified) do in these assays?
Cneo AK release: 19.9; Statin myotox sup: 28.1

What do the screens show for `O=C(NC1CCCCC1)c1cccc2c1C(=O)c1ccc(N3CCCC3)cc1S2(=O)=O`?
Xi reactivation: 0.0; Cneo AK release: -1.5; Statin myotox sup: -10.3

How did CNC[C@@H]1OCCCC[C@@H](C)Oc2ccc(NC(=O)Nc3ccc(C(F)(F)F)cc3)cc2C(=O)N([C@H](C)CO)C[C@H]1C do in these assays?
Xi reactivation: 0.1; Cneo AK release: -6.3; Statin myotox sup: 11.2

What do the screens show for `C[C@@H]1CCCCO[C@H](CN(C)Cc2ccc(C(F)(F)F)cc2)[C@@H](C)CN([C@@H](C)CO)C(=O)c2cc(NC(=O)CCC(F)(F)F)ccc2O1`?
Xi reactivation: -0.9; Cneo AK release: 1.0; DENV2 CPE rescue: 20.5*; Statin myotox sup: -98.9

Results for CO[C@H]1CC[C@H]2CCOc3ccc(C#N)cc3C(=O)N(C)C[C@H](C)C(=O)N(C)C[C@H]1O2 ?
Xi reactivation: -0.1; Cneo AK release: -1.4; DENV2 CPE rescue: -3.1; Statin myotox sup: 7.2

How did COc1ccc(OC)c(C(c2nnnn2Cc2ccccc2)N2CCN(C3CCCCC3)CC2)c1 (stereo unspecified) do in these assays?
Cneo AK release: 5.1; Statin myotox sup: 121.4*

How did C[C@@H]1CN([C@H](C)CO)C(=O)c2cc(NC(=O)Cc3cn(C)c4ccccc34)ccc2O[C@H]1CN(C)S(=O)(=O)c1cccs1 do in these assays?
Xi reactivation: -0.7; Cneo AK release: -3.4; DENV2 CPE rescue: 5.8; Statin myotox sup: 33.7

Results for COc1ccc2c3c(n(C)c2c1)[C@@H](CO)N(C(=O)CN1CCOCC1)CC31CN(C)C1 ?
Xi reactivation: 0.4; DENV2 CPE rescue: -3.1

Results for C[C@@H]1CN([C@H](C)CO)C(=O)c2cccc(NS(=O)(=O)c3ccc(Cl)cc3)c2O[C@@H]1CN(C)Cc1ccncc1 ?
Xi reactivation: 0.0; Cneo AK release: -2.1; DENV2 CPE rescue: inconclusive; Statin myotox sup: -12.0

Results for CCC(=O)N(C)C[C@@H]1Oc2ncc(C#CCC(C)C)cc2C(=O)N([C@H](C)CO)C[C@@H]1C ?
Xi reactivation: 0.2; Cneo AK release: -2.5; DENV2 CPE rescue: 9.9; Statin myotox sup: 13.6

How did CO[C@H]1CN(C)C(=O)c2ccc(NC(=O)Nc3ccccc3F)cc2OC[C@H](C)N(C)C[C@H]1C do in these assays?
Xi reactivation: 0.1; Cneo AK release: -5.1; DENV2 CPE rescue: 33.2*; Statin myotox sup: -29.9

Results for C[C@H]1CCCCO[C@H](CN(C)C(=O)Nc2ccccc2)[C@@H](C)CN([C@@H](C)CO)C(=O)c2cc(NC(=O)Nc3ccc(C(F)(F)F)cc3)ccc2O1 ?
Xi reactivation: 0.4; DENV2 CPE rescue: 59.8*

How did COc1ccc(NC2c3ccccc3C(=O)N2Cc2ccco2)cc1OC (stereo unspecified) do in these assays?
Xi reactivation: -0.2; Cneo AK release: 0.7; DENV2 CPE rescue: -0.8; Statin myotox sup: 4.8

What do the screens show for `COC(=O)C1=C(N)N(c2ccccc2C(F)(F)F)C2=C(C(=O)CCC2)C1c1ccc2c(c1)OCO2` (stereo unspecified)?
Cneo AK release: -0.4; Statin myotox sup: 93.5*

How did CC(C)NC(=O)N(C)C[C@@H]1OCCCC[C@@H](C)Oc2ccc(NS(=O)(=O)c3cccs3)cc2C(=O)N([C@H](C)CO)C[C@@H]1C do in these assays?
Xi reactivation: -0.1; Cneo AK release: -3.4; DENV2 CPE rescue: 54.5*

How did O=C(C[C@@H]1CC[C@H](NS(=O)(=O)c2ccccc2)[C@@H](CO)O1)NCCN1CCCCC1 do in these assays?
Xi reactivation: 0.2; Cneo AK release: -2.1; DENV2 CPE rescue: 14.3; Statin myotox sup: -7.9

Results for O=C1CC(c2ccccc2)=Nc2ccccc2N1Cc1ccccc1 ?
Xi reactivation: 0.0; DENV2 CPE rescue: 3.0

Results for CC1(C)OC(=O)C2=C(C[C@@H](C3CCCCC3)O[C@H]2c2ccc(F)cc2)O1 ?
Xi reactivation: -0.1; Cneo AK release: -1.2; DENV2 CPE rescue: 55.2*; Statin myotox sup: 2.6

What do the screens show for `COc1ccc(C(=O)NNC(=O)C(Cc2ccc(O)cc2)NC(=O)c2ccccc2NC(=O)c2ccc(OC)cc2)cc1` (stereo unspecified)?
Xi reactivation: 0.2; Cneo AK release: -0.7

Results for N#C[C@@H]1N[C@H](CO)[C@H]1c1ccccc1 ?
Xi reactivation: 0.0; Cneo AK release: -0.8; DENV2 CPE rescue: 38.5*; Statin myotox sup: -25.1

What do the screens show for `CC(=O)Nc1c(C(=O)O)[nH]c2ccccc12`?
Cneo AK release: 0.0; Statin myotox sup: 99.2*

Results for CCc1ccc(-c2nc(CSCC(=O)N3CCN(c4ncccn4)CC3)c(C)o2)cc1 ?
Xi reactivation: 0.2; Cneo AK release: 2.5; DENV2 CPE rescue: 86.5*; Statin myotox sup: 5.2

What do the screens show for `COc1ccc2c3c([nH]c2c1)[C@@H](CO)N(C(=O)NC(C)C)CC31CCN(Cc2ccccc2)CC1`?
Xi reactivation: 0.4; DENV2 CPE rescue: -28.7

How did COc1ccc2nc(NN=Cc3cccc(C)n3)cc(C)c2c1 do in these assays?
Xi reactivation: -0.2; DENV2 CPE rescue: 54.4*

How did CC(C)(C)NC(=O)NC(=O)COC(=O)Cc1coc2ccc3ccccc3c12 do in these assays?
Xi reactivation: 0.0; Cneo AK release: 1.5; DENV2 CPE rescue: 5.6

Screens as filed in PubChem BioAssay.
